Tests used:
[1] = test system: Human immunodeficiency virus 1; assay: Antiviral activity against Human immunodeficiency virus 1 3B infected in human MT2 cells assessed as protection against viral infection by MTT assay; assay type: functional, organism-based
How it was run: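 HIV-1 (IIIB or variant strains) infected into MT-2 human T-cells. The MTT colorimetric read-out measured cell viability. […] Antiviral curves used triplicate samples at each concentration, and a cytotoxicity (CC50) curve on MT-2 growth was run at the same time.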

MT2 [2] = assay: Cytotoxicity against human MT2 cells infected with HIV1 3B by MTT assay; assay type: cell-based
[3] = test system: Human immunodeficiency virus 1; assay: Antiviral activity against Human immunodeficiency virus 1 NL4.3 infected in human MT2 cells assessed as inhibition of viral infection; assay type: functional, organism-based; settings: Human immunodeficiency virus 1, NL4.3, MT2
How it was run: (§1)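 HIV-1 (IIIB or variant strains) infected into MT-2 human T-cells. The MTT colorimetric read-out measured cell viability. Antiviral curves used triplicate samples at each concentration, and a cytotoxicity (CC50) curve on MT-2 growth was run at the same time.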

[4] = test system: Human immunodeficiency virus 1; assay: Antiviral activity against Human immunodeficiency virus 1 NL4.3 reverse transcriptase K103N and Y181C double mutant infected in human MT2 cells assessed as inhibition of viral infection; assay type: functional, organism-based; settings: Human immunodeficiency virus 1, NL4.3, MT2; how it was run: as §1
MT2 [5] = assay: (§2) Cytotoxicity against human MT2 cells infected with HIV1 NL4.3 by MTT assay; assay type: cell-based; settings: mt2
[6] = test system: Human immunodeficiency virus 1; assay: Antiviral activity against Human immunodeficiency virus 1 NL4.3 reverse transcriptase Y181C mutant infected in human MT2 cells assessed as inhibition of viral infection; assay type: functional, organism-based; settings: Human immunodeficiency virus 1, NL4.3, MT2; how it was run: as §1
[7] = as §2; assay type: cell-based; settings: MT2 cells infected with HIV1 NL4.3

Row | SMILES | EC50 [1] [nM] | CC50 (MT2 [2]) [µM] | EC50 [3] [nM] | EC50 [4] [nM] | CC50 (MT2 [5]) [µM] | EC50 [6] [µM] | CC50 [7] [µM]
1 | Cc1ccc(OCCn2ccc(=O)[nH]c2=O)c(Cc2ccccc2)c1 | 4800 | 72 | – | – | – | – | –
2 | O=c1ccn(CCOc2cc(Cl)cc(Cl)c2Oc2ccccc2Cl)c(=O)[nH]1 | 830 | 13 | – | – | – | – | –
3 | O=c1ccn(CCOc2ccc(Cl)cc2Cc2ccccc2)c(=O)[nH]1 | 1200 | 23 | – | – | – | – | –
4 | O=c1ccn(CCOc2ccc(Cl)cc2Cc2ccccc2Cl)c(=O)[nH]1 | 620 | 28 | – | – | – | – | –
5 | O=c1ccn(CCOc2ccc(Cl)cc2Cc2cccc(Cl)c2)c(=O)[nH]1 | 1500 | 11 | – | – | – | – | –
6 | O=c1ccn(CCOc2ccc(Cl)cc2Cc2ccc(Cl)cc2Cl)c(=O)[nH]1 | 2900 | 88 | – | – | – | – | –
7 | O=c1ccn(CCOc2ccc(Cl)cc2Cc2cc(Cl)cc(Cl)c2)c(=O)[nH]1 | 1300 | 10 | – | – | – | – | –
8 | O=c1ccn(CCOc2ccc(Cl)cc2Cc2cc(Cl)ccc2Cl)c(=O)[nH]1 | 380 | 15 | – | – | – | – | –
9 | O=c1ccn(CCOc2ccc(Cl)cc2Cc2c(Cl)cccc2Cl)c(=O)[nH]1 | 310 | 49 | – | – | – | – | –
10 | Cc1cn(CCOc2ccc(Cl)cc2Cc2ccccc2)c(=O)[nH]c1=O | 2400 | 22 | – | – | – | – | –
11 | O=c1[nH]c(=O)n(CCOc2ccc(Cl)cc2Cc2ccccc2)cc1F | 2500 | 27 | – | – | – | – | –
12 | O=c1[nH]c(=O)n(CCOc2ccc(Cl)cc2Cc2ccccc2)cc1Cl | 2200 | 21 | – | – | – | – | –
13 | O=c1ccn(CCOc2cc(Cl)ccc2Cc2ccccc2Cl)c(=O)[nH]1 | 410 | 12 | – | – | – | – | –
14 | N#Cc1cc(C#N)cc(Oc2cc(Cl)ccc2OCCn2ccc(=O)[nH]c2=O)c1 | 140 | 80 | 140 | 2200 | 77 | 21 | –
15 | N#Cc1cccc(Cl)c1Oc1cc(Cl)ccc1OCCn1ccc(=O)[nH]c1=O | 120 | 50 | – | – | – | – | –
16 | N#Cc1cc(Cl)cc(Oc2cc(Cl)ccc2OCCn2ccc(=O)[nH]c2=O)c1 | 90 | 33 | 90 | 1200 | 32 | 6.7 | –
17 | N#Cc1ccc(Cl)c(Oc2ccc(Cl)cc2OCCn2ccc(=O)[nH]c2=O)c1 | 100 | 60 | – | – | – | – | –
18 | N#Cc1cc(C#N)cc(Oc2ccc(Cl)cc2OCCn2ccc(=O)[nH]c2=O)c1 | 46 | > 100 | – | – | – | – | –
19 | N#Cc1cc(Cl)cc(Oc2ccc(Cl)cc2OCCn2ccc(=O)[nH]c2=O)c1 | 14 | – | 14 | 1700 | – | 0.52 | > 100
20 | N#Cc1cc(Cl)cc(Oc2ccc(Cl)cc2OCCn2cc(F)c(=O)[nH]c2=O)c1 | 13 | 17 | 13 | 1700 | 13 | 0.62 | –

Reference: ChEMBL document CHEMBL1921799, “Computationally-guided optimization of a docking hit to yield catechol diethers as potent anti-HIV agents” (J Med Chem, 2011)
